Assay results published in the M2OR odorant receptor database.

Tests used:
Conditions in all cases: stereoisomer not certain
UniProt Q8VGC6 = target: T1, UniProt Q8VGC6
T1 sequence (whole entry): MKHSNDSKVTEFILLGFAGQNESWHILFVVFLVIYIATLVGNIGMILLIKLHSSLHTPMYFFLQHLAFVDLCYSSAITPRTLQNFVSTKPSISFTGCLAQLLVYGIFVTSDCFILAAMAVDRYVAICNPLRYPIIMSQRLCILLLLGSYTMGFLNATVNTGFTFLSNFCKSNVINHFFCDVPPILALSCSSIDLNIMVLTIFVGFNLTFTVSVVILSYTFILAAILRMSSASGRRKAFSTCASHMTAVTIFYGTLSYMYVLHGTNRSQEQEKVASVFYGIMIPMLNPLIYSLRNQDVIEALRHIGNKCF
In short: (§1)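 Assay methods differ from source to source, frequently being transient luciferase assays in mammalian cell lines. For each receptor–molecule pair, the label responsive (active) applies when the original authors judged the measured signal statistically different from baseline, and non-responsive (inactive) applies otherwise.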

UniProt Q8VGD7 = target: T2, UniProt Q8VGD7
T2 sequence (whole entry): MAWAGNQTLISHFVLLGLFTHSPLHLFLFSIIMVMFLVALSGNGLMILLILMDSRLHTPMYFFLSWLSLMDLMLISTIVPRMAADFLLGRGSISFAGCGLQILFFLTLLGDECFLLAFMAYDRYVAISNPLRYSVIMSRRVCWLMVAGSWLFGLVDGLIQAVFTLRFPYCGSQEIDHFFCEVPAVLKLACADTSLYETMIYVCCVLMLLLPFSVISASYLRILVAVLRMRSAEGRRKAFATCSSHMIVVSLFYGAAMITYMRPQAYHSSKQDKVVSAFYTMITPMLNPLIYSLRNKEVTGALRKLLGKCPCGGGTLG
In short: as §1

UniProt Q8VGH1 = target: T3, UniProt Q8VGH1
T3 sequence (whole entry): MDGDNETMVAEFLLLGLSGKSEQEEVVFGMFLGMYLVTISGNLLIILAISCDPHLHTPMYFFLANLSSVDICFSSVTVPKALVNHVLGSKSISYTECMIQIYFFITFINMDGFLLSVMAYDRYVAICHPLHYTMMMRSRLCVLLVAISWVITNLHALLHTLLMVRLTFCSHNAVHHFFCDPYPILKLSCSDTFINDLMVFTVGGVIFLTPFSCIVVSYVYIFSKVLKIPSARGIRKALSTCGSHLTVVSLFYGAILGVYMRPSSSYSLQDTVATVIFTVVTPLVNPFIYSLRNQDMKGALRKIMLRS
In short: as §1

UniProt Q8VGJ1 = target: T4, UniProt Q8VGJ1
T4 sequence (whole entry): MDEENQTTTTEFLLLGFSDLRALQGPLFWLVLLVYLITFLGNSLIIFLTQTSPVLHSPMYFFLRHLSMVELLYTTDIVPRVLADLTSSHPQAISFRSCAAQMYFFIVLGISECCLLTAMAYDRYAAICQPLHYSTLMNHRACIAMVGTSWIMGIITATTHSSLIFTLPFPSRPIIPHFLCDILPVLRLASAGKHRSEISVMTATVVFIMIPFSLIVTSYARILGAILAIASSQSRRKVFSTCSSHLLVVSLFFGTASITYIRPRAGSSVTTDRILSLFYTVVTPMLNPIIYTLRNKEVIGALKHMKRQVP
In short: as §1

UniProt Q8VGJ3 = target: T5, UniProt Q8VGJ3
T5 sequence (whole entry): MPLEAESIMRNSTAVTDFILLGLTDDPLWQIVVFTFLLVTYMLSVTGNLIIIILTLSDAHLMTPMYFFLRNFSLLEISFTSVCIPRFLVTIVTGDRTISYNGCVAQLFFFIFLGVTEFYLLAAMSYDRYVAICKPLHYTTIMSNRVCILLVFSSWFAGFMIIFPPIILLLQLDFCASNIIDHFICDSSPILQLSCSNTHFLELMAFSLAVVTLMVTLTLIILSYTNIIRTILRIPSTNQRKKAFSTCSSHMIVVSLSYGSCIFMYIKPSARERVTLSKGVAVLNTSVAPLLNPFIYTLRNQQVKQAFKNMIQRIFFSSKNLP
In short: as §1

UniProt Q8VGJ5 = target: T6, UniProt Q8VGJ5
T6 sequence (whole entry): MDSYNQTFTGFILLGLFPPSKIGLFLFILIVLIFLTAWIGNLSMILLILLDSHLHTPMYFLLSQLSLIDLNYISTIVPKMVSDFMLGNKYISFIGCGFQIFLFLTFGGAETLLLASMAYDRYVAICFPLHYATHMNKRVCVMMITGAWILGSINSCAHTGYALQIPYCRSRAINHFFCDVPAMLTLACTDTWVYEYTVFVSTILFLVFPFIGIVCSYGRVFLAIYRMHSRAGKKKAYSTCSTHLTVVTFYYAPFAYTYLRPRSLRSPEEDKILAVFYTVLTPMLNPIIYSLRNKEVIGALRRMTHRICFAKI
In short: as §1

UniProt Q8VGL0 = target: T7, UniProt Q8VGL0
T7 sequence (whole entry): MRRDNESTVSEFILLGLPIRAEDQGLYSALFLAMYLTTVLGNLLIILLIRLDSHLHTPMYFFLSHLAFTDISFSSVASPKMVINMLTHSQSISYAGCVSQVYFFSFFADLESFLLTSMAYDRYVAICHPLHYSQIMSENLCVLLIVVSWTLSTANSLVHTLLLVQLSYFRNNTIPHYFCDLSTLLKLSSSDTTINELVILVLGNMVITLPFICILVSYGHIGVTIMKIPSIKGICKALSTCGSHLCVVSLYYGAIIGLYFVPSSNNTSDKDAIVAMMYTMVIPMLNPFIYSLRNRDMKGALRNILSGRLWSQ
In short: as §1

UniProt Q8VGL7 = target: T8, UniProt Q8VGL7
T8 sequence (whole entry): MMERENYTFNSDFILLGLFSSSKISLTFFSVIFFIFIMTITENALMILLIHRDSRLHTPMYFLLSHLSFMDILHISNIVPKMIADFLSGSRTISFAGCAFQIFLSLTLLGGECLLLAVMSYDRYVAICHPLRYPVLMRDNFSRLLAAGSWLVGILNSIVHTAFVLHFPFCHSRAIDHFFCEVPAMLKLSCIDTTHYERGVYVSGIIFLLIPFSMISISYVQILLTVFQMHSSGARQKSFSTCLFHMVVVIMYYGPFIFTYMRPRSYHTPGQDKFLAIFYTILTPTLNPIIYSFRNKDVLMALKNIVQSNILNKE
In short: as §1

UniProt Q8VGM2 = target: T9, UniProt Q8VGM2
T9 sequence (whole entry): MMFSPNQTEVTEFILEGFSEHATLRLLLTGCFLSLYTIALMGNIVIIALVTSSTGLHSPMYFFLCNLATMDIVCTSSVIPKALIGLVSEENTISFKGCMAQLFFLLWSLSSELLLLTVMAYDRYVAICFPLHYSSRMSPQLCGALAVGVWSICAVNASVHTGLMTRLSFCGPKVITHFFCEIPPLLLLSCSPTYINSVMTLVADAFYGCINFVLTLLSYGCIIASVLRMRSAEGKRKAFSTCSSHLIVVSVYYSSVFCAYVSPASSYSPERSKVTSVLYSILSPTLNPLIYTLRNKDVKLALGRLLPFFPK
In short: as §1

UniProt Q8VGP6 = target: T10, UniProt Q8VGP6
T10 sequence (whole entry): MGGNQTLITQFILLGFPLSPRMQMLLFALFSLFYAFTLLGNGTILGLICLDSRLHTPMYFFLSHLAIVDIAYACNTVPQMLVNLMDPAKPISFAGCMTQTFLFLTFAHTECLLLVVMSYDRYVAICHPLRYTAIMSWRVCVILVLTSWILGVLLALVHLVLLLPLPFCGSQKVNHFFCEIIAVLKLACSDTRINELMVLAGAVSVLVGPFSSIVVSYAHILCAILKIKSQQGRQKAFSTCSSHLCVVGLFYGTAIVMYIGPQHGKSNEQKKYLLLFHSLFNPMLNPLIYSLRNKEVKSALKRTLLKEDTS
In short: as §1

UniProt Q8VGQ3 = target: T11, UniProt Q8VGQ3
T11 sequence (whole entry): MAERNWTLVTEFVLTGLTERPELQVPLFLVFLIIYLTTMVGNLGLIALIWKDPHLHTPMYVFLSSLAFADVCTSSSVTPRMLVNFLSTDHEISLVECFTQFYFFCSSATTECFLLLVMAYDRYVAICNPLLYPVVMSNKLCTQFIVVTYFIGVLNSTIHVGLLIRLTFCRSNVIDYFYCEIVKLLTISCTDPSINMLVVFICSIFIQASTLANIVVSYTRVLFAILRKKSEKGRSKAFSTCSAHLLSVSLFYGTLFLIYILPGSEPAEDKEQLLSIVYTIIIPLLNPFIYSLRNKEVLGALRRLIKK
In short: as §1

UniProt Q8VGT4 = target: T12, UniProt Q8VGT4
T12 sequence (whole entry): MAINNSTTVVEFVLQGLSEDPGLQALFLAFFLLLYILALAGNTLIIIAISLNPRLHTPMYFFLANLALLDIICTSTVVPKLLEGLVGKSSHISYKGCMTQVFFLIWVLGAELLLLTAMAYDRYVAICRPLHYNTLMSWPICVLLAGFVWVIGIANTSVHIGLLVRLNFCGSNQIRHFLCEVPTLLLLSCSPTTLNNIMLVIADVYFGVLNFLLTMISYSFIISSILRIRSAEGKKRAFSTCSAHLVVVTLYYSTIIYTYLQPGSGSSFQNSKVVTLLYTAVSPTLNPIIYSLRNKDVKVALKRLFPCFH
In short: as §1

UniProt Q8VGU3 = target: T13, UniProt Q8VGU3
T13 sequence (whole entry): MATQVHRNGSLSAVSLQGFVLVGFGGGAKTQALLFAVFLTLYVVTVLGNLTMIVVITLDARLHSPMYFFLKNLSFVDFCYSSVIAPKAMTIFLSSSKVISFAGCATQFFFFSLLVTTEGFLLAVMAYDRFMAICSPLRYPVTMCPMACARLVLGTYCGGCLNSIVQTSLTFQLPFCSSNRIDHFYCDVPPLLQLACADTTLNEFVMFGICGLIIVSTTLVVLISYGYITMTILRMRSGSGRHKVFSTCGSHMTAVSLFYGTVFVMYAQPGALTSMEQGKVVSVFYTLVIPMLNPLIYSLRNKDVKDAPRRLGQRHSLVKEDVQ
In short: as §1

UniProt Q8VGV1 = target: T14, UniProt Q8VGV1
T14 sequence (whole entry): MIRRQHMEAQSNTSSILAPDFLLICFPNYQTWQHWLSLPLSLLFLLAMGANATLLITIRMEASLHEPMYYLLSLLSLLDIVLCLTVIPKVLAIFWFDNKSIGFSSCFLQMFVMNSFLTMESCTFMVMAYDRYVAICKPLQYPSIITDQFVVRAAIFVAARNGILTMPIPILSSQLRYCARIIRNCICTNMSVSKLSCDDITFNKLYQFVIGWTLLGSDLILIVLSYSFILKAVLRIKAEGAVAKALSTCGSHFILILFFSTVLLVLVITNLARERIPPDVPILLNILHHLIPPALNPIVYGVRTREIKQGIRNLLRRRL
In short: as §1

UniProt Q8VGV7 = target: T15, UniProt Q8VGV7
T15 sequence (whole entry): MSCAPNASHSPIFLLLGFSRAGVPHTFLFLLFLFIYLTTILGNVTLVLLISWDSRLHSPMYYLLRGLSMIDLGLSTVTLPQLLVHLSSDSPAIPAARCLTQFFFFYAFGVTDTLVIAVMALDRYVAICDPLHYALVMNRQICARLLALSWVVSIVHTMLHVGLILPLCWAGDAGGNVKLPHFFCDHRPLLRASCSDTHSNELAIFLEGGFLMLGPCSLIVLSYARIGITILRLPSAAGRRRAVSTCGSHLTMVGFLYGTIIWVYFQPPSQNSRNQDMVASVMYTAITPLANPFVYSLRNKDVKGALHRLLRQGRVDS
In short: as §1

UniProt Q8VGX3 = target: T16, UniProt Q8VGX3
T16 sequence (whole entry): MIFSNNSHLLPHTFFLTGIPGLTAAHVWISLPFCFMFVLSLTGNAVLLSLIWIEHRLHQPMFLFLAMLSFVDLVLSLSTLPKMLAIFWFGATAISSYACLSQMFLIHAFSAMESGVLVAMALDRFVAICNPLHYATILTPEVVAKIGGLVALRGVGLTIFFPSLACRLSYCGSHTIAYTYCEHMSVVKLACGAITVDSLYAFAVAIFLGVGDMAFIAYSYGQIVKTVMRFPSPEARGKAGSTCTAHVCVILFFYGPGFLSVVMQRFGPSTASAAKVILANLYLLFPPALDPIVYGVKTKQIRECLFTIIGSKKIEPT
In short: as §1

UniProt Q8VGX5 = target: T17, UniProt Q8VGX5
T17 sequence (whole entry): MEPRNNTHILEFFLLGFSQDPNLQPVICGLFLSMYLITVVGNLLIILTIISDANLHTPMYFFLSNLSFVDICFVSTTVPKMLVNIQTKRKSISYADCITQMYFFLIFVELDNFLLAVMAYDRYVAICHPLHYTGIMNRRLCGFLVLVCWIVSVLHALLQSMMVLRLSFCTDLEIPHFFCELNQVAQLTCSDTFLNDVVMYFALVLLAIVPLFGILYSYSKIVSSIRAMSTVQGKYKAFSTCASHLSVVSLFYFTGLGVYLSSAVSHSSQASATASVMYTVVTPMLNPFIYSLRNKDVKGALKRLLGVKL
In short: as §1

Measured: odorant receptor agonist call

CCCCOC=O
inactive: all assays above

CCC=O
inactive: UniProt Q8VGC6

CCCCCC(C)(C)O
inactive: UniProt Q8VGC6

CC(C)C12CCC(C)(CC1)O2
inactive: UniProt Q8VGC6

CCC(=O)OC
inactive: UniProt Q8VGC6

CCCOC(=O)CCC
inactive: UniProt Q8VGC6

CC(C)CN
inactive: UniProt Q8VGC6

OCc1ccccc1
inactive: UniProt Q8VGC6
